Entries after “also recorded” stand apart in the source; their conditions may differ. Like-named read-outs stand apart in the source and are kept apart here.
Key:
[1] = target: T1, System xC^- cystine/glutamate antiporter (SXC) (Rattus norvegicus, UniProt A0A8I6AB70); assay: LPS-induced glutamate release from primary microglia; type: cell-based; details: for Inhibition of LPS-induced glutamate release (result in words): LPS-treated rat primary microglia
In short: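 Rat primary microglia were taken from 14–21-day mixed glial cultures of 1–2-day pup brains by shaking at 200 rpm for 2 h at 37 °C. Cells were plated at 50,000/well on poly-D-Lys and switched after 24 h to serum-free, phenol red-free DMEM with 2 mM glutamine and 0.2 mM cystine. Test compound (8 concentrations, 10 pM–100 μM, 0.1% DMSO final, duplicate or triplicate) was added 15 min before 1 μg/ml LPS for 24 h. Extracellular glutamate was read by enzyme-coupled Amplex UltraRed fluorescence against a glutamate standard curve, with cell-free counter-screens.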

[2] = target: T1, System xC^- cystine/glutamate antiporter (SXC); assay: [14C]-cystine uptake by LPS-activated primary microglia; type: cell-based
In short: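 Microglia were exposed for 24 h to HBSS or LPS (in HBSS) in DMEM with 0.2 mM cystine. An aliquot of that medium was checked for glutamate release to confirm activation. Medium was then replaced and uptake was measured over 15 min in EBSS with [¹⁴C]-cystine tracer (45 μCi/μmol, 10 μM), with LPS ± test compound. Specific uptake was obtained by subtracting a background control. Values average at least four determinations.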

[3] = system: ferroptosis; details: read-out: EC50 for induction of ferroptosis; cited from earlier work
[4] = target: T1, System xC^- cystine/glutamate antiporter (SXC); details: 1 mM; used for background control; stated as known, no reference given; cited from earlier work
[5] = system: rat primary microglia; type: cell-based; details: 24 h treatment; Pam3CSK4 10 µg/ml, poly I:C 50 µg/ml, Tat 1 µM, LPS 1 µg/ml
In short: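 Primary microglia were isolated from neonatal rat mixed glial cultures by shaking and kept in serum-free, phenol red-free DMEM with 2 mM glutamine and 0.2 mM cystine. Cells were stimulated for 24 h with the activator. Extracellular glutamate was quantified by enzyme-coupled Amplex UltraRed fluorescence against a standard curve, linear over 0.5–64 μM glutamate.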

T1 sequence (A0A8I6AB70 1-502): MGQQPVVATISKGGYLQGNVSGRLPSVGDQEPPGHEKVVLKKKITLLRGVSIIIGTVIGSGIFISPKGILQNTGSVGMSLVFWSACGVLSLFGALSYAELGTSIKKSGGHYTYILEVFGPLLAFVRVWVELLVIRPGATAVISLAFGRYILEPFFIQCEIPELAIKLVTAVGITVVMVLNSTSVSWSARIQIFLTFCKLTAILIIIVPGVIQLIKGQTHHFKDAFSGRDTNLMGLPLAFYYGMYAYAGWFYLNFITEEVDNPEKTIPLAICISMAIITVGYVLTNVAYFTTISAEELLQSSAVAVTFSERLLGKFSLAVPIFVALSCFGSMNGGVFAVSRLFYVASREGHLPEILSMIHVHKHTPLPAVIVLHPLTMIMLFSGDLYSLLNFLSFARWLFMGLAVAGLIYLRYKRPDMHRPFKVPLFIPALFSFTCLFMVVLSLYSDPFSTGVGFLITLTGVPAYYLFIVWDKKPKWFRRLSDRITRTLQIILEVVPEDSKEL
T1 sequence (Q794F9 whole entry partner): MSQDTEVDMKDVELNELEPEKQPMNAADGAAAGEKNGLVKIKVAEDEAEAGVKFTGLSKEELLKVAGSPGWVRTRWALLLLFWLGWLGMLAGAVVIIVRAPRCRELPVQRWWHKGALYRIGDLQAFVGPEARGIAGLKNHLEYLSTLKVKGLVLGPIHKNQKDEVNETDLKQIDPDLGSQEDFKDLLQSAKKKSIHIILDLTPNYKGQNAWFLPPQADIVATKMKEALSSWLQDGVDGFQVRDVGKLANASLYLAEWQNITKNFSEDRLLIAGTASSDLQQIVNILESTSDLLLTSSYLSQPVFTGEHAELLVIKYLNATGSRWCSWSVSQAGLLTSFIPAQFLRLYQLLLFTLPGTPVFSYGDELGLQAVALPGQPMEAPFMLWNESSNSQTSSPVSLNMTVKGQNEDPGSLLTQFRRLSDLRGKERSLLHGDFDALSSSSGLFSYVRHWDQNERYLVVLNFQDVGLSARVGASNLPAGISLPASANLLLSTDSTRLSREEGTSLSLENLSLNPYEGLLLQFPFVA

| Molecule | Inhibition of LPS-induced glutamate release (result in words) [1] | Inhibition of cystine uptake (result in words) [2] | further results |
| --- | --- | --- | --- |
| CC(C)Oc1ccccc1-n1c(CN2CCN(C(=O)COc3ccc(Cl)cc3)CC2)nc2ccccc2c1=O [13MEW76] | did not affect inhibitory activity |  |  |
| CCOc1ccccc1-n1c(C(C)N2CCN(C(=O)COc3ccccc3)CC2)nc2ccccc2c1=O (stereo not shown) [35MEW13] | abolished inhibitory activity |  |  |
| CCOc1ccccc1-n1c(C(C)N2CCN(C(C)=O)CC2)nc2ccccc2c1=O (stereo not shown) [Erastin A8] | abolished inhibitory activity; also recorded: inactive | inactive |  |
| N[C@@H](C(=O)O)c1ccc(C(=O)O)cc1 [R-4CPG] | failed to inhibit | failed to inhibit | Inhibition of LPS-induced glutamate release (result in words) ([1]; listed as (R)-4-CPG): did not inhibit; Inhibition of cystine uptake (result in words) ([2]; listed as (R)-4-CPG): did not inhibit |
| N[C@H](C(=O)O)c1ccc(C(=O)O)cc1 [S-4CPG, (S)-4-carboxyphenyl glycine] | blocked | blocked |  |
| CCOc1ccccc1-n1c(C(C)N2CCN(C(=O)COc3ccc(Cl)cc3)CC2)nc2ccccc2c1=O (stereo not shown) [erastin] | blocked | blocked | EC50 [1]: 130 ± 40 nM; EC50 [3]: 1200 nM |
| O=C(O)c1cc(/N=N/c2ccc(S(=O)(=O)Nc3ccccn3)cc2)ccc1O [sulfasalazine] | blocked | blocked | Inhibition of SXC activity (result in words) [4]: completely inhibit |
| polyinosinic: polycytidylic acid [poly I:C] |  |  | Induction of glutamate release (result in words) [5]: Significant glutamate release |
| HIV-1 Tat1–86 protein: HIV-1 Tat1–86 protein obtained from Diatheva, microglia activator (protein, UniProt P04608 1-86, looked up) Protein Tat: MEPVDPRLEPWKHPGSQPKTACTNCYCKKCCFHCQVCFITKALGISYGRKKRRQRRRAHQNSQTHQASLSKQPTSQPRGDPTGPKE |  |  | Induction of glutamate release (result in words) [5]: Significant glutamate release |
